From ChEMBL document CHEMBL2331489, “Novel cinnoline-based inhibitors of LRRK2 kinase activity” (Bioorg Med Chem Lett, 2013)
The source made the active and inactive calls. The calls are words filed in the database; no cut-off is given here.

How the values were obtained:
[1] = biological target: T1, Mitogen-activated protein kinase kinase kinase 7 (Homo sapiens) (UniProt O43318); assay: Inhibition of MAP3K7 (unknown origin) at 10 uM relative to control
T1 sequence (whole entry): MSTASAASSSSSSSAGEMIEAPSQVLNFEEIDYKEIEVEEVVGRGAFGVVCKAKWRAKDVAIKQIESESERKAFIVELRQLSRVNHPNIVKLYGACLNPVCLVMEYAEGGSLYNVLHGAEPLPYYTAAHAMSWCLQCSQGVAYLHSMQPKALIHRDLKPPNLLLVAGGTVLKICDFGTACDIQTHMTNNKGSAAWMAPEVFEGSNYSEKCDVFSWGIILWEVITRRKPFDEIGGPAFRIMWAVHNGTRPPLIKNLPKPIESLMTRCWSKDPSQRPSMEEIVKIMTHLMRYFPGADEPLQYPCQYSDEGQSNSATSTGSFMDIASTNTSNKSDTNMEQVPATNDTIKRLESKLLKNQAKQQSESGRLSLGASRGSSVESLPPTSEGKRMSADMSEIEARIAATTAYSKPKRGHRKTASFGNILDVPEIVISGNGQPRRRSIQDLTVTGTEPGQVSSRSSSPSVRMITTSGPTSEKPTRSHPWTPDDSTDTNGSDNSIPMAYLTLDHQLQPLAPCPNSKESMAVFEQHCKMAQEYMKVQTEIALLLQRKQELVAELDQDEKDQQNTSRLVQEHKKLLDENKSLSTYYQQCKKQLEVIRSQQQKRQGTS

Brain = assay: Drug uptake in Mdr1(a/b) knock out and P-gp competent FVB mouse brain at 1 mg/kg, iv at 5 mins; type: ADME, organism-based; set-up: dose 1 mg/kg, route intravenous; details: in vivo
Summary of the method: (§1)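 FVB mice, both Mdr1a/b (-/-) and P-gp-competent wild-type, were given a single 1 mg/kg IV dose. Brain and plasma concentrations were measured 5 min after dosing. Brain uptake was expressed as the brain-to-plasma concentration ratio (Kp). In vivo P-gp efflux was assessed by comparing the knockout and wild-type strains.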

[2] = biological target: Platelet-derived growth factor receptor alpha (Homo sapiens, UniProt P16234); assay: Inhibition of PDGFRalpha (unknown origin) by TR-FRET assay in presence of ATP
Sequence of Platelet-derived growth factor receptor alpha (P16234 whole entry): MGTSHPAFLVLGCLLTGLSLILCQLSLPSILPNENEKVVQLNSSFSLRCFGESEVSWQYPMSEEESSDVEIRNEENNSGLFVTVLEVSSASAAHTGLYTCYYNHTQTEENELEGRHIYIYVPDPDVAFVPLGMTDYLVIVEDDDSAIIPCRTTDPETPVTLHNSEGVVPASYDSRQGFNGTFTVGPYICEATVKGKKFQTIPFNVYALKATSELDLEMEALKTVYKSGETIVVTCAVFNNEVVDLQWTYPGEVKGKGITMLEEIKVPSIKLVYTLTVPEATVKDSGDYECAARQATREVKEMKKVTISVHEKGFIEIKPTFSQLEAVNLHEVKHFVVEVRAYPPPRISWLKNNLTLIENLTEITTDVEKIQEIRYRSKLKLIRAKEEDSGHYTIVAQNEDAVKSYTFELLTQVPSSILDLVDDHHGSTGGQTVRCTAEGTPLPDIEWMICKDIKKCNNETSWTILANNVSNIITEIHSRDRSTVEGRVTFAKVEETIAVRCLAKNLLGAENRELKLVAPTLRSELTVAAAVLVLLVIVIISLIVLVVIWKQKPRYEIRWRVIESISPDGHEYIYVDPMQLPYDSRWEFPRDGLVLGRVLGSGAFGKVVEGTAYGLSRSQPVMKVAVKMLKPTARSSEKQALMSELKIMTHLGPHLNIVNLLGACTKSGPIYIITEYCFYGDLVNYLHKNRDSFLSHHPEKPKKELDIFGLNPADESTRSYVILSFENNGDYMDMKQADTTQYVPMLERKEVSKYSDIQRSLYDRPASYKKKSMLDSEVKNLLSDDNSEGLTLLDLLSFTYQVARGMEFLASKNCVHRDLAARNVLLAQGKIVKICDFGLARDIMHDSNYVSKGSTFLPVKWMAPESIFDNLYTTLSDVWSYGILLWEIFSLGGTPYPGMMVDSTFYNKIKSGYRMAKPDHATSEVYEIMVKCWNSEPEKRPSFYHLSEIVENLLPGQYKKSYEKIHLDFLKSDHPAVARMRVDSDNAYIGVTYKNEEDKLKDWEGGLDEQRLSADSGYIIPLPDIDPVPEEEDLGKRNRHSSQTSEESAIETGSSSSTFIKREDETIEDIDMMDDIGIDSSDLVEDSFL

[3] = biological target: Macrophage colony-stimulating factor 1 receptor (Homo sapiens, UniProt P07333); assay: Inhibition of CSF1R (unknown origin) by TR-FRET assay in presence of ATP
Sequence of Macrophage colony-stimulating factor 1 receptor (P07333 whole entry): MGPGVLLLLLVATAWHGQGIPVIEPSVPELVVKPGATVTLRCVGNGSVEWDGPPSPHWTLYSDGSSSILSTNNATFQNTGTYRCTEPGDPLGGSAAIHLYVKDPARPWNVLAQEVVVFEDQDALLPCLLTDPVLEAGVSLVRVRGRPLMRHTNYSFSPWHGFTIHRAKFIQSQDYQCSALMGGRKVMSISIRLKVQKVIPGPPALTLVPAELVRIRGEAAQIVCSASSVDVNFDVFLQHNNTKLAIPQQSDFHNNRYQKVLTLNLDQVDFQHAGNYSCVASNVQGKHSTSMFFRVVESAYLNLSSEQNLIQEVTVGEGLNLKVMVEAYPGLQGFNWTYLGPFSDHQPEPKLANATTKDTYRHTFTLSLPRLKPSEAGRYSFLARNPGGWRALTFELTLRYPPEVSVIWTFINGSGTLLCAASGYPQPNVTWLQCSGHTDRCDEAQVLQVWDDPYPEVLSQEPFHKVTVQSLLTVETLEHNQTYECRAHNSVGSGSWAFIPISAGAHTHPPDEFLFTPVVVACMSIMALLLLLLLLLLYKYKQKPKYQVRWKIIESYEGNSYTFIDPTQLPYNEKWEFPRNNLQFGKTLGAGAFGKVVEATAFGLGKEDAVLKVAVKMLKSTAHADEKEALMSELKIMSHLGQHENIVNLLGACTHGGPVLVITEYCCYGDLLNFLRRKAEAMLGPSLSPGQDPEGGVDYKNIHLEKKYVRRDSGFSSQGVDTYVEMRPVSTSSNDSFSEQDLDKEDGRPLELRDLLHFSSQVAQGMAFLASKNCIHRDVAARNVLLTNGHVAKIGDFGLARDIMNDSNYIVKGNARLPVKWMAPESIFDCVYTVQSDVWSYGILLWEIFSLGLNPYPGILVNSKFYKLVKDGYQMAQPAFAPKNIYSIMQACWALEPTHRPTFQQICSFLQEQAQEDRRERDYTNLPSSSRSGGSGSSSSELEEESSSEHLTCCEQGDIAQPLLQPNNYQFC

[4] = biological target: ATP-dependent translocase ABCB1 (Homo sapiens, UniProt P08183); assay: Inhibition of MDR1 (unknown origin) transfected in MDCK cells; type: cell-based
Mus musculus = assay: Inhibition of P-gp in Mdr1(a/b) knock out and P-gp competent FVB mouse at 1 mg/kg, iv; type: functional, organism-based; set-up: dose 1 mg/kg; summary of the method: as §1
[5] = Ratio of drug level in brain to plasma in Mdr1(a/b) knock out and P-gp competent FVB mouse at 1 mg/kg, iv at 5 mins; type: ADME, organism-based; set-up: dose 1 mg/kg, route intravenous; details: read-out: BPR; summary of the method: as §1
[6] = biological target: T2, Leucine-rich repeat serine/threonine-protein kinase 2 (Homo sapiens, UniProt Q5S007, G2019S); assay: Inhibition of GST-tagged LRRK2 G2019S mutant (970 to 2527 amino acid residues) (unknown origin) assessed as inhibition of biotinylated-LRRKtide phosphorylation by HTRF assay in presence of ATP
T2 sequence (Q5S007 whole entry G2019S, the tested form may be a part): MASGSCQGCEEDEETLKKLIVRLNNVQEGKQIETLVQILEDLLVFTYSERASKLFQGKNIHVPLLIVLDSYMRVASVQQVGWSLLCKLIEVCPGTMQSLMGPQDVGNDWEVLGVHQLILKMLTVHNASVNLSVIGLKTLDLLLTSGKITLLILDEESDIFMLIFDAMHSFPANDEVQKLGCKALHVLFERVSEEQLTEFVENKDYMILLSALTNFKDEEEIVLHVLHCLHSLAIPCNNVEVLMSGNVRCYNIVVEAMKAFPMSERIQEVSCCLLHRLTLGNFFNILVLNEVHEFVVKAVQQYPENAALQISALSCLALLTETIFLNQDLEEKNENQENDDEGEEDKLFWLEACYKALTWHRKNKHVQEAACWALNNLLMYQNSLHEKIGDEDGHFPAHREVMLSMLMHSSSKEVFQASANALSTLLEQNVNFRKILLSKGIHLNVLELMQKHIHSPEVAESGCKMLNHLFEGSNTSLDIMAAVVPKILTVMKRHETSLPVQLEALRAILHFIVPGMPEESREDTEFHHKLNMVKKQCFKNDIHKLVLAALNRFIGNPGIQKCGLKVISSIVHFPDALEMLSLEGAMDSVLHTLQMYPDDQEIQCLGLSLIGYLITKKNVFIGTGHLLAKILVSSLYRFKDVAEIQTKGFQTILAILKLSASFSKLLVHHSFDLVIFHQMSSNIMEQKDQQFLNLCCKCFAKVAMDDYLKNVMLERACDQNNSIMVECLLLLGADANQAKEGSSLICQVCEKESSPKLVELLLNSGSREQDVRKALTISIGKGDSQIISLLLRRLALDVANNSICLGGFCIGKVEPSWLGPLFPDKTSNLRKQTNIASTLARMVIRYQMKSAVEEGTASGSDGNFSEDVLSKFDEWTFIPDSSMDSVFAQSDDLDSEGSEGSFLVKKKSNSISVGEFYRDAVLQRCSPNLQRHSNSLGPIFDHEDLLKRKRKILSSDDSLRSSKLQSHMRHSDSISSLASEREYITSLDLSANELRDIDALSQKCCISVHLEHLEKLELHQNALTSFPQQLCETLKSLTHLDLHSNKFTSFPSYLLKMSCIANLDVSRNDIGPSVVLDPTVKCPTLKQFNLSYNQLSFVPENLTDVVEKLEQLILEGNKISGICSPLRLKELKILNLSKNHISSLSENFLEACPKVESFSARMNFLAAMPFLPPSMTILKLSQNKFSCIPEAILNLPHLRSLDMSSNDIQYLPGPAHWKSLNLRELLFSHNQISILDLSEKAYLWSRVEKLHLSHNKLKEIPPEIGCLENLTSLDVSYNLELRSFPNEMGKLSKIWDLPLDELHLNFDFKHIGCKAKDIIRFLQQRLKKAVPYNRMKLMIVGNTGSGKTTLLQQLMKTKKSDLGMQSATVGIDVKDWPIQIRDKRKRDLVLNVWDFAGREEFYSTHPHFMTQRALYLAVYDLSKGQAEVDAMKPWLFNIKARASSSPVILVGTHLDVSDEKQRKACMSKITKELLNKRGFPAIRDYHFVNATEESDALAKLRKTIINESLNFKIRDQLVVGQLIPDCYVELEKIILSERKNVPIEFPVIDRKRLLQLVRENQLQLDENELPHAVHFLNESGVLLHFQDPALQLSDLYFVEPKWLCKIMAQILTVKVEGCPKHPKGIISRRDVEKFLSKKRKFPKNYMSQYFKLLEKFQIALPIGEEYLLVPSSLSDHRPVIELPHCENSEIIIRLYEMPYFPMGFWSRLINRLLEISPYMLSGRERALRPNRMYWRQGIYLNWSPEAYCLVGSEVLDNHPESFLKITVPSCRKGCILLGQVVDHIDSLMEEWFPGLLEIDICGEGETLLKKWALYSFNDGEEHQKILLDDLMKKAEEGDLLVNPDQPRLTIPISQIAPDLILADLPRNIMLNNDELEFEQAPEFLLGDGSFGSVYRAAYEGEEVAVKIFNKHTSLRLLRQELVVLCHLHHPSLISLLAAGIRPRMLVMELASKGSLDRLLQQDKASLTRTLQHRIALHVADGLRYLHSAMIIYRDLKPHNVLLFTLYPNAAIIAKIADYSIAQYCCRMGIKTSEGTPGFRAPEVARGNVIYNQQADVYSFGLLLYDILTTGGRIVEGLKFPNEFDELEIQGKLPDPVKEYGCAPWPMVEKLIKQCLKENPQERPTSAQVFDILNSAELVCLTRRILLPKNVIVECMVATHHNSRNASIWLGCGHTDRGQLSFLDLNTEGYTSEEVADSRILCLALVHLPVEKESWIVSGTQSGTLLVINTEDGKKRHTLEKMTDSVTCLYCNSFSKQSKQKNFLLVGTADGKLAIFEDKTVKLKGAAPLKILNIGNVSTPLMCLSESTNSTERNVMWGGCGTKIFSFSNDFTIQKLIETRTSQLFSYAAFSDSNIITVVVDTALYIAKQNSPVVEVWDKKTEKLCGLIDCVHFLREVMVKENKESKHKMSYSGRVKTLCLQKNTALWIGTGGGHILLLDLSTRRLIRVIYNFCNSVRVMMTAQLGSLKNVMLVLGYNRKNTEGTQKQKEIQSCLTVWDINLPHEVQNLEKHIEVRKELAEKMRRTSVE

[7] = biological target: Leucine-rich repeat serine/threonine-protein kinase 2 (Homo sapiens, UniProt Q5S007); assay: Inhibition of wild type GST-tagged LRRK2 (970 to 2527 amino acid residues) (unknown origin) assessed as inhibition of biotinylated-LRRKtide phosphorylation by HTRF assay in presence of ATP
Sequence of Leucine-rich repeat serine/threonine-protein kinase 2 (Homo sapiens, UniProt Q5S007) (Q5S007 whole entry, the tested form may be a part): as the sequence (Q5S007 whole entry G2019S, the tested form may be a part) above, with S2019G counted along it

[8] = biological target: T2, Leucine-rich repeat serine/threonine-protein kinase 2; assay: Inhibition of LRRK2 G2019S mutant (unknown origin) transfected in HEK293 cells assessed as inhibition of S935 phosphorylation; type: cell-based

SMILES	inhibition [1] [%]	Drug uptake (Brain)	IC50 [2] [nM]	IC50 [3] [nM]	inhibition (INH) [4]	inhibition (Mus musculus)	Kp at 5 min [5]	IC50 [6] [nM]	IC50 [7] [nM]	EC50 [8] [nM]
CC(C)Nc1c(C(N)=O)nnc2cc(N3CCOCC3)ccc12	67	Active	22	54	Active	Active	11.4	12	9	–
CC(C)Nc1c(C(N)=O)nnc2ccc(-c3cn[nH]c3)cc12	97	–	–	–	–	–	–	5	1	109
CC(C)Nc1c(C(N)=O)nnc2cc(-c3ccncc3)ccc12	102	–	–	–	–	–	–	–	–	–
C[C@@H](Nc1c(C(N)=O)nnc2cc(-c3ccc(S(C)(=O)=O)cc3)ccc12)C1CC1	39	–	22	17	–	–	–	7	1	70
CS(=O)(=O)c1ccc(-c2ccc3c(NC4CCC4)c(C(N)=O)nnc3c2)cc1	66	Active	127	< 40	Active	Active	0.76	19	–	–
CC(C)Nc1c(C(N)=O)nnc2ccc(-c3ccncc3)cc12	84	–	–	–	–	–	–	66	–	–
CC(C)Nc1c(C(N)=O)cnc2cc(-c3ccc(S(C)(=O)=O)cc3)ccc12	89	–	–	–	–	–	–	–	35	–
